pIC50: −log10 of the molar value.
How the values were obtained:
HeLa [1] = test: Inhibitory concentration against human immunodeficiency virus type 1 (with K103N/G190A resistant mutation) was determined in HeLa-CD4 MAGI assay; assay type: functional, cell-based
Summary of the method: (§1)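 Tested against a panel of recombinant, isogenic HIV-1 viruses, wild type and NNRTI-resistant strains carrying engineered single or double RT mutations. The readout was IC50.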

HeLa [2] = test: Inhibitory concentration against human immunodeficiency virus type 1 (with K103N/V108I resistant mutation) was determined in HeLa-CD4 MAGI assay; assay type: functional, cell-based; summary of the method: as §1
HeLa [3] = test: Inhibitory concentration against human immunodeficiency virus type 1 (with K103N/Y181C resistant mutation) was determined in HeLa-CD4 MAGI assay; assay type: functional, cell-based; summary of the method: as §1
HeLa [4] = test: Inhibitory concentration against human immunodeficiency virus type 1 (with V106A/Y181C resistant mutation) was determined in HeLa-CD4 MAGI assay; assay type: functional, cell-based; summary of the method: as §1
HeLa [5] = test: Inhibitory concentration against human immunodeficiency virus type 1 (with V108I/Y181C resistant mutation) was determined in HeLa-CD4 MAGI assay; assay type: functional, cell-based; summary of the method: as §1
MT4 [6] = test: Ratio of cytotoxic concentration to that of inhibitory concentration as selectivity index was determined by MT-4 assay; assay type: functional, Homo sapiens
Summary of the method: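 Index is the IC50 in uninfected MT4 cells divided by the antiviral IC50 in MT4 cells infected with wild-type HIV-1 or the nevirapine-resistant strain carrying RT mutation Y181C.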

MT4 [7] = test: Inhibitory concentration against wild type human immunodeficiency virus type 1 was determined by MT-4 assay; assay type: functional, cell-based
[8] = system: Human immunodeficiency virus 1; test: Inhibitory concentration against wild type human immunodeficiency virus type 1 was determined by recombinant virus assay; assay type: functional, organism-based
Summary of the method: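 Isogenic recombinant HIV-1 carrying wild-type RT, tested in parallel with a panel of NNRTI-resistant RT mutants built on the same background; activity reported as IC50.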

MT4 [9] = test: Inhibitory concentration against nevirapine resistant strain (with Y181C mutation in HIV-1 RT gene) of human immunodeficiency virus type 1 was determined by MT-4 assay; assay type: functional, cell-based
HeLa [10] = test: Inhibitory concentration against human immunodeficiency virus type 1 (with G190A resistant mutation) was determined in HeLa-CD4 MAGI assay; assay type: functional, cell-based; summary of the method: as §1
HeLa [11] = test: Inhibitory concentration against human immunodeficiency virus type 1 (with K103N resistant mutation) was determined in HeLa-CD4 MAGI assay; assay type: functional, cell-based; summary of the method: as §1
HeLa [12] = test: Inhibitory concentration against human immunodeficiency virus type 1 (with V106A resistant mutation) was determined in HeLa-CD4 MAGI assay; assay type: functional, cell-based; summary of the method: as §1
HeLa [13] = test: Inhibitory concentration against human immunodeficiency virus type 1 (with V108I resistant mutation) was determined in HeLa-CD4 MAGI assay; assay type: functional, cell-based; summary of the method: as §1
HeLa [14] = test: Inhibitory concentration against human immunodeficiency virus type 1 (with Y181C resistant mutation) was determined in HeLa-CD4 MAGI assay; assay type: functional, cell-based; summary of the method: as §1
HeLa [15] = test: Inhibitory concentration against human immunodeficiency virus type 1 (with Y188C resistant mutation) was determined in HeLa-CD4 MAGI assay; assay type: functional, cell-based; summary of the method: as §1

Row | SMILES | pIC50 (HeLa [1]) | pIC50 (HeLa [2]) | pIC50 (HeLa [3]) | pIC50 (HeLa [4]) | pIC50 (HeLa [5]) | Ratio (MT4 [6]) | pIC50 (MT4 [7]) | pIC50 [8] | pIC50 (MT4 [9]) | pIC50 (HeLa [10]) | pIC50 (HeLa [11]) | pIC50 (HeLa [12]) | pIC50 (HeLa [13]) | pIC50 (HeLa [14]) | pIC50 (HeLa [15])
1 | CCCc1c(OC2CCCCC2)c2cc(Cl)ccc2[nH]c1=O | 6.00 | ~5.70 | < 5.70 | 5.96 | 6.05 | >5000 | 7.24 | 7.49 | 6.12 | 7.27 | < 5.70 | 6.01 | 6.74 | 6.33 | 7.92
2 | CCCc1c(O)nc2ccc(OC(F)(F)F)cc2c1OC1CCCC1 | < 5.70 | < 5.70 | < 5.70 | < 5.70 | < 5.70 | >40000 | 6.42 | 6.57 | 5.60 | 7.33 | < 5.70 | < 5.70 | 6.52 | 6.00 | 6.44
3 | CC(C)Cc1c(O)nc2ccc(Cl)cc2c1OC1CCCC1 | < 5.70 | < 5.70 | < 5.70 | < 5.70 | 5.96 | >40000 | 7.28 | 6.82 | 5.80 | 7.38 | < 5.70 | 5.82 | 6.55 | 7.43 | 7.23
4 | CC(C)c1c(OC2CCCCC2)c2cc(Cl)ccc2[nH]c1=O | 6.72 | < 5.70 | < 5.70 | 6.37 | ~6.10 | >40000 | 7.64 | 7.42 | 6.44 | 7.57 | 6.77 | 5.96 | 6.96 | 5.85 | 7.92
5 | CCC(C)c1c(O)nc2ccc(Cl)cc2c1OC1CCCC1 (stereo not given) | < 5.70 | < 5.70 | < 5.70 | ~5.70 | < 5.70 | >40000 | 8.05 | 8.03 | 6.54 | ~5.70 | 6.01 | < 5.70 | 5.96 | 6.49 | 6.17
6 | CCCc1c(O)nc2ccc(Cl)cc2c1OCC1CCCCC1 | < 5.70 | < 5.70 | < 5.70 | < 5.70 | 6.00 | >40000 | 5.29 | 5.92 | 5.89 | 6.59 | < 5.70 | < 5.70 | < 5.70 | 6.16 | 7.64
7 | CCCc1c(O)nc2ccc(C#N)cc2c1OC1CCCC1 | < 5.70 | < 5.70 | < 5.70 | < 5.70 | < 5.70 | >40000 | 6.92 | 7.19 | 5.70 | 9.00 | < 5.70 | 5.89 | 6.62 | 5.77 | 7.28
8 | CCCc1c(O)nc2ccc(OC)cc2c1OC1CCCC1 | < 5.70 | < 5.70 | < 5.70 | < 5.70 | < 5.70 | >40000 | 6.00 | 6.38 | 4.62 | 6.15 | < 5.70 | < 5.70 | 6.27 | 6.15 | 6.80
9 | CCCc1c(O)nc2ccc(C)cc2c1OC1CCCC1 | < 5.70 | < 5.70 | < 5.70 | < 5.70 | < 5.70 | >40000 | 6.01 | 6.40 | 5.19 | 6.82 | < 5.70 | < 5.70 | 6.15 | 6.39 | 6.62

Reference: ChEMBL document CHEMBL1138845, “Design of non-nucleoside inhibitors of HIV-1 reverse transcriptase with improved drug resistance properties. 2” (J Med Chem, 2004)
